Assay results from ChEMBL document CHEMBL1143626, “Morphiceptin analogues containing a dipeptide mimetic structure: an investigation on the bioactive topology at the mu-receptor” (J Med Chem, 2005).
Where a SMILES comes first, the peptide text is derived from it. [ ]: non-standard residue; d: D form.

Key:
Mu-type opioid receptor = Mu-type opioid receptor (Rattus norvegicus, UniProt P33535); test: Inhibition of [3H]DAMGO binding to rat whole brain Opioid receptor mu
Summary of the method: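 Rat whole-brain (minus cerebellum) membranes (0.3 mg protein) were incubated with 0.7 nM [3H]DAMGO and peptide (1 nM to 10 µM) for 2 h at 25 °C. Buffer was 50 mM Tris-HCl pH 7.4, 5 mM MgCl2, with protease inhibitors. Nonspecific binding was defined with 10 µM BNTX. Bound ligand was separated by GF/C filtration. Mean ± SEM, ≥3 experiments.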

Cavia porcellus [1] = species: Cavia porcellus; test: Inhibition of isolated guinea pig ileum contraction induced by electrical stimulation; assay type: functional
Summary of the method: (§1)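 Electrical field stimulation was applied after 30-40 min equilibration: train 100 ms, pulse width 1 ms, pulse interval 10 ms, supramaximal 20 V. Compounds were added cumulatively at 3-fold steps (0.1 nM to 1 µM), with parallel runs in 10 nM naloxone. Isotonic tension was recorded as % of control […]. Efficacy is the maximal inhibition; EC50 is the half-maximal concentration. Mean ± SEM, 4-6 experiments.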

Cavia porcellus [2] = species: Cavia porcellus; test: Efficacy against isolated guinea pig ileum contraction induced by electrical stimulation; assay type: functional; summary of the method: as §1
[3] = target: Delta-type opioid receptor (Rattus norvegicus) (UniProt P33533); test: Inhibition of [3H]naltrindole binding to rat whole brain Opioid receptor delta at 1-10 uM
Sequence of Delta-type opioid receptor (Rattus norvegicus) (P33533 whole entry): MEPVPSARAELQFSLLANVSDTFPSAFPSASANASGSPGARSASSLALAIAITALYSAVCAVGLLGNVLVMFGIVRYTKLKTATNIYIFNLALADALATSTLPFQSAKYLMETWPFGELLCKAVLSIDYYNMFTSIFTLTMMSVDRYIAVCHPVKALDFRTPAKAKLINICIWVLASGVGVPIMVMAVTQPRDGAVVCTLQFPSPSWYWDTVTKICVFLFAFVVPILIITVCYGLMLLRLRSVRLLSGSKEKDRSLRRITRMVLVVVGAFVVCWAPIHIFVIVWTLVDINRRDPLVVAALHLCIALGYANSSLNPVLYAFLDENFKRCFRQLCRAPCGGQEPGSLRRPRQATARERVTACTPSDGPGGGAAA
Summary of the method: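 Brain (minus cerebellum) membranes were labelled with [3H]naltrindole as the δ radioligand. […] Mean ± SEM, n experiments.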

Sequence of Mu-type opioid receptor (P33535 whole entry): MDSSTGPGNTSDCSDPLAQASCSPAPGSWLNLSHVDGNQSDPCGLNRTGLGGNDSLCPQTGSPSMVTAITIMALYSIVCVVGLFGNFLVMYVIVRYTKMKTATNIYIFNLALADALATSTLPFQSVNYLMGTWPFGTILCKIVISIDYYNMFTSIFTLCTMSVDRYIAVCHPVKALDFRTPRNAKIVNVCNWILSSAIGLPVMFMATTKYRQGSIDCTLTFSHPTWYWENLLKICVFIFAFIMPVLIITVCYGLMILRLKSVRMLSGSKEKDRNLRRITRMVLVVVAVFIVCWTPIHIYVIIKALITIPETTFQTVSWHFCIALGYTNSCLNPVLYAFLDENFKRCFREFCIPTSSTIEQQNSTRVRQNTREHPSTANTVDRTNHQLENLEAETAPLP

Row | SMILES | Ki (Mu-type opioid receptor) [nM] | EC50 (Cavia porcellus [1]) [nM] | Efficacy (Cavia porcellus [2]) [%] | inhibition [3] [%]
1 | NC(=O)[C@@H]1CCCN1C(=O)[C@H](Cc1ccccc1)NC(=O)[C@@H]1CCCN1C(=O)[C@@H](N)Cc1ccc(O)cc1 (H-YPFP-NH2) [listing 1 of 2 here] | 25.6 | 13 |  | 
2 | CN1CC[C@]23c4c5ccc(O)c4O[C@H]2[C@@H](O)C=C[C@H]3[C@H]1C5 [MORPHINE] |  |  | 66 | 
3 | C[C@@H](NC(=O)[C@@H](N)Cc1ccc(O)cc1)C(=O)NCC(=O)N(C)[C@@H](Cc1ccccc1)C(=O)NCCO [DAMGO] |  | 36.2 | 61 | 
4 | NC(=O)[C@H]1CCCN1C(=O)[C@H](Cc1ccccc1)NC(=O)[C@@H]1CCCN1C(=O)[C@@H](N)Cc1ccc(O)cc1 (H-YPF[dP]-NH2) |  |  |  | 23.6
5 | NC(=O)[C@@H]1CCCN1C(=O)[C@H](Cc1ccccc1)NC(=O)[C@@H]1CCCN1C(=O)[C@@H](N)Cc1ccc(O)cc1 (H-YPFP-NH2) [listing 2 of 2 here] |  |  | 65 | 
6 | CN(C)C(=O)C(CCN1CCC(O)(c2ccc(Cl)cc2)CC1)(c1ccccc1)c1ccccc1 [LOPERAMIDE] |  | 489 | 11 | 
7 | NC(=O)[C@@H]1CSC([C@@H](Cc2ccccc2)NC(=O)[C@@H]2CCCN2C(=O)[C@@H](N)Cc2ccc(O)cc2)N1 (stereo partly drawn) | 290 | 36 | 71 | 42.2
8 | NC(=O)[C@@H]1CCCN1C(=O)[C@H](Cc1ccccc1)NC(=O)[C@@H]1CSC([C@@H](N)Cc2ccc(O)cc2)N1 (stereo partly drawn) |  |  | 17 | 10.2
9 | NC(=O)[C@@H]1CSC([C@H](Cc2ccccc2)NC(=O)[C@@H]2CCCN2C(=O)[C@@H](N)Cc2ccc(O)cc2)N1 (stereo partly drawn) | 14.1 | 9.7 | 65 | 22.7
10 | NC(=O)[C@@H]1CSC([C@H](Cc2c[nH]c3ccccc23)NC(=O)[C@@H]2CCCN2C(=O)[C@@H](N)Cc2ccc(O)cc2)N1 (stereo partly drawn) | 178 | 28 | 70 | 67.8
